Sampled rows, rich in hits. Any-hit rate of the full collection: about 3.1%.
hERG rescue: hERG rescue from dofetilide block, primary screen, cell-based, CHO-hERG, FluxOR thallium flux, dofetilide IC70. Voltage-gated inwardly rectifying potassium channel KCNH2 (Homo sapiens), Q12809. 310,000 compounds, 0.51% hits. activation (rescue from dofetilide block), less the hit threshold, % at 10 µM. dofetilide IC70 present;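 active means activation above the mean of controls blocked by dofetilide plus 5 SD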;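 further: thallium influx through hERG after potassium depolarization seen as dye fluorescence rise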
Target sequence (Q12809 whole entry, looked up): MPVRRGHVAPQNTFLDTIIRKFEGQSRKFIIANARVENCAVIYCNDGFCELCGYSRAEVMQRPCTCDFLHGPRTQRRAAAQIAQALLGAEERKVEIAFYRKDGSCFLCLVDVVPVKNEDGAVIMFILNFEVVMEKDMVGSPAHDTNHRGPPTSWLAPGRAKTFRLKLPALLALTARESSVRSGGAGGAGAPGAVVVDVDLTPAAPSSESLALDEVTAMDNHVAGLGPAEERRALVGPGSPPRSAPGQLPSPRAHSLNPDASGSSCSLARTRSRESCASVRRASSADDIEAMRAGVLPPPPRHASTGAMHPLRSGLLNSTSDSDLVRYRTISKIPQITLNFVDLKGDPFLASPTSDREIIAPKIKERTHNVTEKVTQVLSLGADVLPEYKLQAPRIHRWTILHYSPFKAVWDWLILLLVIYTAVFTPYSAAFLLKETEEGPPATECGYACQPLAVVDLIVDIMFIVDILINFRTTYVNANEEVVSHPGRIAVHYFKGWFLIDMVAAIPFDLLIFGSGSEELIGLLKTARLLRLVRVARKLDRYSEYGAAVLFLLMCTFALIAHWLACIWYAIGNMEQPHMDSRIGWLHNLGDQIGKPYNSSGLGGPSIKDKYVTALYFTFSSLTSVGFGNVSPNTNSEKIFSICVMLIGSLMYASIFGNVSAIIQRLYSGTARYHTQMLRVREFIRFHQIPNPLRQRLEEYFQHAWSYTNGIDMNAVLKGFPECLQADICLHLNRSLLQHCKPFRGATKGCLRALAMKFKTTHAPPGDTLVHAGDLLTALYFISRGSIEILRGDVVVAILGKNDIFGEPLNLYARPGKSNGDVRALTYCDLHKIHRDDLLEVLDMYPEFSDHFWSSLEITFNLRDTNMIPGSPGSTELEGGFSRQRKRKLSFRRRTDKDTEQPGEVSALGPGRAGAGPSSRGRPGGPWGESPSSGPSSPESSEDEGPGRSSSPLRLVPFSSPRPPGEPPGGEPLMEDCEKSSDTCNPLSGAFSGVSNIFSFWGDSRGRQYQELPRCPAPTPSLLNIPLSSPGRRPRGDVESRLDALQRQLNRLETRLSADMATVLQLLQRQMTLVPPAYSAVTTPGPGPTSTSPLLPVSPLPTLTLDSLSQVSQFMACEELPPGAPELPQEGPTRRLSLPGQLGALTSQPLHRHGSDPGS
KCNQ1 pot: potentiators or activators of KCNQ1 channel, primary screen, cell-based, thallium flux, high-throughput; 310,000 compounds, 0.35% hits; CHO-K1 KCNQ1, thallium flux FluxOR fluorescence; hits give high values; B-score at 10 µM; AID 2648, 2010;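 active means fluorescence ratio B-score, a plate-corrected score, at least three library SD, with initial intensity B-score within 5 SD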
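Assay system: stable KCNQ1 CHO-K1 line; medium: assay buffer, equal DMSO in all wells; timing: 90 min dye loading and 20 min compound exposure, both at room temperature; technique: kinetic FluxOR thallium fluorescence, 10-s 1-Hz baseline, 110-s post-stimulus read; read-out basis: B score of baseline-normalized fluorescence ratio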
KCNK9 block: KCNK9 potassium channel inhibitors, primary screen, HEK293 cells, thallium flux. AID 488922, 2010. Potassium channel subfamily K member 9 (Homo sapiens), Q9NPC2. B-score at 10 µM. FluxOR thallium flux fluorescence; hits give low values. 310,000 compounds, 1.2% hits;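 active means ratio B-score over 3 SD below the library mean, with starting fluorescence within 5 SD of its mean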;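 further: negative B-score means less thallium flux so channel inhibition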
KCNQ1 inh: inhibitors of human KCNQ1 channel, primary screen, cell-based, thallium flux, high-throughput. Potassium voltage-gated channel subfamily KQT member 1 (Homo sapiens), P51787. CHO-K1 KCNQ1, FluxOR thallium flux fluorescence; hits give high values. B-score at 10 µM. 310,000 compounds, 1.3% hits. AID 2642, 2010;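 active means compounds whose thallium flux B-score, printed positive for inhibition, exceeds three library SD while starting fluorescence stays within three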;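 further: channel opened by potassium depolarization with thallium stimulus after 20 min compound exposure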
KCNK3 inh: human KCNK3 channel inhibitors, primary screen, CHO cells, FluxOR thallium flux, B-score; Potassium channel subfamily K member 3 (Homo sapiens), O14649; FluxOR fluorescence; hits give low values; B-score at 10 µM; 340,000 compounds, 0.84% hits; AID 602410, 2012;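 active means B-score under library mean minus 4 SD, starting fluorescence ratio at most library mean plus 5 SD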;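 further: more negative B-score means stronger inhibition of thallium flux through KCNK3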
* hit, by the source's call; i = inactive; . = not tested or not shown.

SMILES | hERG rescue | KCNQ1 pot | KCNK9 block | KCNQ1 inh | KCNK3 inh
CCCN(c1ccccc1F)S(=O)(=O)c1cc(-c2cc(C)no2)ccc1OC | -16 | i | -7.8* | i | i
COCCCn1c(=S)[nH]c2sc3c(c2c1=O)CCCS3 | 19* | i | i | i | i
Cc1cccc(OC(C)C(=O)Nc2nccs2)c1 (stereo not drawn) | -8 | i | i | i | i
O=C(NNC(=S)NC(=O)c1sc2ccccc2c1Cl)c1ccc(Cl)cc1 | 44* | 62* | i | i | i
Cc1ccc(OCC(=O)NNC(=S)NC(=O)C2CCCCC2)c(C)c1 | -5 | 8* | i | i | i
CC(OC(=O)c1ccc(F)c(S(=O)(=O)N2CCOCC2)c1)C(=O)NC1CCCC1 (stereo not drawn) | . | . | . | . | i
CC(=O)NC1=C(NC2CCS(=O)(=O)C2)C(=O)c2ccccc2C1=O (stereo not drawn) | 3 | 12* | i | i | i
CCCCC(CC)C(=O)Nc1ccc(C)c(O)c1 (stereo not drawn) | -10 | i | -7.5* | i | i
CC1(C)C2CCC1(C)C(OCC[N+](C)(C)CC(=O)OC1CCCCC1)C2 (stereo not drawn) | -7 | i | i | 7* | i
CCOC(=O)c1cc(-c2ccccc2C)n(CC2CC(c3ccc(OC)cc3)=NO2)n1 (stereo not drawn) | . | . | . | . | i
CC(C)Cn1c(O)c(N=NC(=O)c2cccc(S(=O)(=O)N3CCCCC3)c2)c2ccccc21 | -10 | i | -7.9* | i | i
Cc1ccc(NC(=O)c2c([N+](=O)[O-])c(C(C)(C)C)nn2C)cc1 | 24* | i | i | i | i
CCCn1c(N)c(C(=O)CSc2nc3ccccc3s2)c(=O)[nH]c1=O | 5.4* | i | i | i | i
CCN(CCC(=O)Nc1ccc(Br)c(C)c1)Cc1ccccc1 | -8 | i | i | 8* | i
NC(=S)Nc1nc2ccccc2s1 | -3 | 8* | i | i | i
CC1CCN(C(=S)Nc2ccc(SC(F)F)cc2)CC1 | -2 | i | i | i | i
CCc1ccc(-c2cc(C)no2)cc1S(=O)(=O)N1CCN(c2ccc(C(C)=O)cc2)CC1 | -18 | i | i | i | i
Cc1ccc(-c2nc(NCc3ccco3)c3ccccc3n2)cc1 | -18 | i | -6.6* | i | i
O=C(NC(=S)Nc1ccc(N2CCOCC2)c(Cl)c1)c1cccs1 | 1 | i | i | i | i
COC(=O)c1cccc(-c2ccc(/C=N/N3C(=O)C4C5C=CC(C6CC56)C4C3=O)o2)c1 (stereo not drawn) | -12 | i | i | 7* | i
CC1CCCCC1NC(=S)NC(=O)c1cccs1 (stereo not drawn) | 5.2* | 20* | i | i | i
C=CCNc1nnc(SCC(=O)N2CCC(C(N)=O)CC2)s1 | -4 | 9* | i | i | i
CCC(C)(C)n1nnnc1C(c1ccc(O)c(OC)c1)N1CCc2ccccc2C1 (stereo not drawn) | -30 | i | i | i | i
COc1cccc(C(=O)Nc2cc(C)c3c(=O)oc4ccccc4c3n2)c1 | -7 | i | -11* | i | -10*
Cc1cc(/C=C(\C#N)C(=O)NC2CCCCCC2)c(C)[nH]1 | -4 | i | i | i | i
SMILES | hERG rescue | KCNQ1 pot | KCNK9 block | KCNQ1 inh | KCNK3 inh
Cc1[nH]c(C)c(S(=O)(=O)N(Cc2ccccc2)C(C)C)c1C(=O)N1CCCC1 | -12 | i | i | i | i
CC(C)(C)C1N=C(c2ccc3ccccc3c2)OC1=O (stereo not drawn) | . | . | . | . | i
COc1ccc(CCN(C(=O)Cn2nnc3ccccc32)C(C(=O)NCC2CCCO2)c2ccncc2)cc1OC (stereo not drawn) | 39* | i | i | i | i
Cc1ccc(C)c(NC(=S)Nc2cccnc2)c1 | -9 | i | i | i | i
C=CC[n+]1ccc(/C=C2\C=Cc3cc(C)ccc3N2CC)c2ccccc21 | . | . | . | . | -15*
O=C(Nc1cccc(C(F)(F)F)c1)c1cccnc1 | -9 | i | i | i | i
Cc1ccc(S(=O)(=O)N(C)C)cc1NC(=O)CN1CCN(Cc2ccccc2)CC1 | -8 | i | i | i | i
COC(=O)C(Cc1ccccc1)NC(=O)CNC(=O)c1ccc(Br)cc1 (stereo not drawn) | -5 | i | -7.1* | i | i
COc1ccc(CCNC(=O)[C@H](CC(C)C)NC(=O)N2CCn3c2nc2ccccc23)cc1OC | -13 | i | i | i | i
O=C(CCN1N=C(c2ccccc2)CCC1=O)NCC1CCCO1 (stereo not drawn) | -4 | i | i | i | i
Cc1c(O)cc2c(c1O)C(=O)CC(c1ccc(O)cc1)O2 (stereo not drawn) | -7 | i | i | i | i
Cc1cccc2nc(CSCc3ccco3)cn12 | -7 | i | i | i | i
COc1ccc(C(=O)NNC(=O)C(=O)Nc2cccc3ccccc23)cc1 | 31* | 34* | i | i | i
COc1ccc(CN(C)Cc2cc(=O)oc3cc(C)c(C(C)C)cc23)cc1OC | -13 | i | i | i | i
O=[N+]([O-])c1cc(C(F)(F)F)ccc1NCCNC(=S)Nc1ccc(Cl)cc1 | -5 | i | i | 6* | i
C/C(=N\Nc1nc2c(s1)CCCC2)c1ccc(Cl)cc1 | -6 | i | i | 6* | i
CCN(CC)CCNc1ncnc2c1sc1nc(N3CCCC3)c3c(c12)CC(C)(C)OC3 | -14 | 8* | i | i | i
CC(/C=N/NC(=O)c1nnn(-c2nonc2N)c1CN(C)C)=C\c1ccco1 | -7 | i | i | i | i
CC(O)Cc1cn([C@@H](CCCCN)C(=O)N2CCNCC2)nn1 (stereo partly drawn) | -7 | 19* | i | i | i
CC(C)(C)C(=O)Nc1cccc(OC(F)(F)C(F)Cl)c1 (stereo not drawn) | -1 | i | -7* | i | i
CC(=N\NC(=O)c1ccc([N+](=O)[O-])cc1)/C(=N/O)C(=O)Nc1ccccc1 | -14 | i | i | 6* | i
COc1ccc2nc(C)cc(Nc3ccc(C)cc3)c2c1 | 1 | i | i | i | i
CC1CCCN(C(=O)c2cccc(S(=O)(=O)N3CCCC3)c2)C1 (stereo not drawn) | . | . | . | . | i
CC(=O)N1CCN(S(=O)(=O)c2cccc(C(=O)NNC(=O)COc3ccc(Cl)cc3C)c2)CC1 | -16 | i | i | i | i
